From PubChem BioAssay
In the library only some 3.4% were active in any assay of this set; here they are far more common.
TAAR1 antagonist – human TAAR1 antagonism; CHO RD-HGA16 TAAR1, Fluo-8 calcium fluorescence, antagonist; hit rate 1.5% among 360,000; inhibition, % at 3 µM; AID 624466;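 active = inhibition above a per-plate cutoff, the mean inhibition of test compounds on that plate plus 3 SD, cut at about 49% in these data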
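Test system: hTAAR1-expressing CHO RD-HGA16 cells, Gα16-coupled; Probe or stimulus: EC80 β-phenethylamine stimulus; Compound dosing: single nominal final test compound concentration of 3 µM; Timing: 140 s kinetic read after compound, 140 s after agonist; Signal: Fluo-8 calcium-sensitive fluorescence; Measure: % inhibition of agonist calcium response; Controls: DMSO and EC80 PEA controls.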
LANA-H2A inh – blocks KSHV LANA binding to histone H2A/H2B | cell-free LANA-H2A/H2B peptide, fluorescence polarization | Q9QR71 | hit rate 0.6% among 320,000 | inhibition, % (concentration not given with the values) | AID 2629; in the data active = inhibition mostly above about 10%, no sharp cut-off; inactive = mostly below about 6.7%
Target sequence (Q9QR71 whole entry, looked up): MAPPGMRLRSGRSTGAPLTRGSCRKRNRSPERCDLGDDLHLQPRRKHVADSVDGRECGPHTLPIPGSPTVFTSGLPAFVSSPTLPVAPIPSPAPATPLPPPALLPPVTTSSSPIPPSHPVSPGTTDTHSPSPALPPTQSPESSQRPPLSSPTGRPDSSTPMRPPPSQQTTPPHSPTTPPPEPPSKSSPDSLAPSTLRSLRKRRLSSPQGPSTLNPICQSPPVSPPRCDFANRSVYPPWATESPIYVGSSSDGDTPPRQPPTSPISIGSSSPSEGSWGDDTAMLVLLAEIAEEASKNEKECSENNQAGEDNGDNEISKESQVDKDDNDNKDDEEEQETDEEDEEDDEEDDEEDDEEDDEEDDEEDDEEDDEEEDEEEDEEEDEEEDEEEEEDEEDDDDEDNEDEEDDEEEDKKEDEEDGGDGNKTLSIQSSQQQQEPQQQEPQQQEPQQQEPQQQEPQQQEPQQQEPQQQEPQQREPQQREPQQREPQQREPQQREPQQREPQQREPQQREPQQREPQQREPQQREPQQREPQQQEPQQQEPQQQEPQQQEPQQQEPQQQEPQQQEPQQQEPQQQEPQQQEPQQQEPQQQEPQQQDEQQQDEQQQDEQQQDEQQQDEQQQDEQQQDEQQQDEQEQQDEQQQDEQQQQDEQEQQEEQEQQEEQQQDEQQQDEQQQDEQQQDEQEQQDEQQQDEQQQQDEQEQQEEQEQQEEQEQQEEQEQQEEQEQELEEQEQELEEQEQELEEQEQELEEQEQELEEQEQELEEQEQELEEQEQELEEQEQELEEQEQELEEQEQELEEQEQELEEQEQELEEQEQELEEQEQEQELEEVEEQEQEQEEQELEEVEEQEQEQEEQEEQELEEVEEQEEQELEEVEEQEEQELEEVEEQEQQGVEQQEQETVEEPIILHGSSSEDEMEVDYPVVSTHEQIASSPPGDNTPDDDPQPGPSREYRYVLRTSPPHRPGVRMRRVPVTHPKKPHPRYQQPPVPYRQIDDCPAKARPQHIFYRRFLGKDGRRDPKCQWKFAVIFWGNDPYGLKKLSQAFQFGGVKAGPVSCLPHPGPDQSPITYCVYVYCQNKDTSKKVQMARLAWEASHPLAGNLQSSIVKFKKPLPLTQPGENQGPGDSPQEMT
TAAR1 agonist – human TAAR1 agonism. hit rate 0.99% among 360,000. CHO RD-HGA16 TAAR1, Fluo-8 calcium fluorescence; vehicle wells 0%, saturating PEA agonist 100%. activation, % at 3 µM. AID 624467. Q96RJ0;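 active = activation above the mean activation of all test compounds in the run plus 3 SD, cut at about 38% in these data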
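System: CHO-derived RD-HGA16 cells with stable Gα16 and human TAAR1. Times: 17-24 h plating, Fluo-8 75 min 37 °C, 30 min RT. Measured by: calcium-sensitive Fluo-8 signal, excitation 470-495, emission 515-575 nm. Read-out basis: % activation relative to PEA EC100 response. Control set: DMSO and PEA EC100. Repeats: no replicates (n 1).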
GPR7 antag – human neuropeptides B/W receptor 1 antagonism. P48145. GPR7-expressing cells, fluorescence antagonist assay. inhibition, % at 4.4 µM. hit rate 1.1% among 290,000; in the data active = inhibition above about 16%, passing the limit was not always enough;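 note: cells stimulated with the agonist NPW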
TRPN1 ag – activates the zebrafish TRPN1 channel | HEK293 zebrafish TRPN1-YFP, Fluo-8 calcium fluorescence; 100% = response to 87 µM carbachol | activation, % at 3 µM | hit rate 0.18% among 220,000 | AID 1424;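 active = activation above its plate's cutoff, the mean activation of test wells on that plate plus 3 SD, cut at about 19% in these data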
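Control set: carbachol 87 µM as high control, DMSO as low control; system: HEK293 stable line with zebrafish TRPN1-YFP; read-out: % activation versus carbachol response; detection: intracellular calcium fluorescence with Fluo-8; doses: single test compound dose, 3 µM nominal, 0.3% DMSO; schedule: dye 1 h 37 °C plus 30 min RT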
TRPML3 ag – activates the human TRPML3 channel | HEK293 TRPML3-YFP, Fluo-8 calcium fluorescence; 100% = the carbachol control signal | hit rate 0.29% among 220,000 | activation, % at 3 µM | Q8TDD5;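 active = activation above its plate's cutoff, the mean activation of the plate's test wells plus 3 SD, cut at about 12% in these data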
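system = HEK293 cells stably carrying human TRPML3-YFP | doses = one concentration, 3 µM nominal, 0.3% DMSO | timing = dye loading 1 h 37 °C then 30 min ambient, 125 s read | detection = Fluo-8 calcium dye fluorescence, ex 470-495, em 515-575 nm | benchmarks = high control carbachol 87 µM, low control DMSO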
Large screens that a line does not name were inactive.

COc1cc(C(C)=O)ccc1OCC(=O)Nc1ccc(S(=O)(=O)N2CCCCC2)cc1	none (no result: LANA-H2A inh, GPR7 antag, TRPN1 ag, TRPML3 ag)
COC(=O)[C@]12C[C@H](CC(=O)NCc3cccc(C(F)(F)F)c3)C(=O)N(Cc3ccc4c(c3)OCO4)C1=C[C@H](C(C)(C)C)O[C@@H]2C	none (no result: LANA-H2A inh, GPR7 antag, TRPN1 ag, TRPML3 ag)
Cc1ccc(CCNC(=O)C2CCN(S(=O)(=O)c3ccc4c(c3)NC(=O)C(C)S4)CC2)cc1 (stereo not given)	TAAR1 antagonist 61 (no result: TRPN1 ag, TRPML3 ag)
COc1ccccc1N1C(=O)c2ccc(C(=O)Nc3ccccc3O)cc2C1=O	none (no result: TRPN1 ag, TRPML3 ag)
O=[N+]([O-])c1ccc(CN2[C@H](COCc3ccccc3)C=CS2(=O)=O)cc1	none (no result: LANA-H2A inh, GPR7 antag, TRPN1 ag, TRPML3 ag)
COc1cc(C(C)=O)ccc1OCC(=O)Nc1ccc(C)c(S(=O)(=O)N2CCCCCC2)c1	TAAR1 antagonist 76.6 (no result: GPR7 antag, TRPN1 ag, TRPML3 ag)
O=C(CCN1C(=O)/C(=C/c2ccc(F)cc2)SC1=S)NNC(=O)c1cccnc1	none
CC(=O)c1cnc(-c2ccccc2Cl)s1	none
O=C(Cn1cc(Cl)c([N+](=O)[O-])n1)NCCC1=CCCCC1	none (no result: TRPN1 ag, TRPML3 ag)
Cc1ccc2c(c1)C1(C(=O)N2)N2CCCC2C(C(=O)c2ccc3ccccc3c2)C12C(=O)Nc1ccccc12 (stereo not given)	none (no result: GPR7 antag, TRPN1 ag, TRPML3 ag)
C/C=C(\C)CN1CCC(n2nccc2NC(=O)c2ccc3c(c2)OCO3)CC1	LANA-H2A inh 74.7 (no result: TRPN1 ag, TRPML3 ag)
CC(=O)NC(=S)c1c(N)n(Cc2ccccc2)c(=O)n(C)c1=O	GPR7 antag 21 (no result: TAAR1 antagonist, TAAR1 agonist)
O=C(CC1OC(=O)c2ccccc21)Nc1ccc(Cl)c(S(=O)(=O)N2CCCCC2)c1 (stereo not given)	none (no result: GPR7 antag, TRPN1 ag, TRPML3 ag)
CN(C)C(=O)c1ccccc1NC(=O)Cc1cccc2ccccc12	none (no result: TRPN1 ag, TRPML3 ag)
COc1ccc(Cl)cc1NC(=O)NCC1CCN(Cc2cc(C)ccc2C)CC1	none (no result: TRPN1 ag, TRPML3 ag)
O=C(OCCN1C(=O)c2ccccc2C1=O)c1cc(S(=O)(=O)N2CCOCC2)ccc1Cl	none
Cc1[nH]c2ccccc2c1CN1CCC(Cc2ccccc2)CC1	TAAR1 agonist 41
COc1ccccc1NC(=O)c1ccccc1C(=O)N(C)Cc1ccccc1	none (no result: GPR7 antag, TRPN1 ag, TRPML3 ag)
COc1ccc(-c2ccc3c(n2)CCCN3S(=O)(=O)c2ccc(C#N)cc2)cc1	none (no result: LANA-H2A inh, GPR7 antag, TRPN1 ag, TRPML3 ag)
c1ccc(CN2CCC(Nc3nc(-c4cccs4)nc4ccccc34)CC2)cc1	GPR7 antag 20.5
Cc1ccc(NC(=O)CC2OC(=O)c3ccccc32)cc1S(=O)(=O)N1CCCCCC1 (stereo not given)	LANA-H2A inh 11.0 (no result: GPR7 antag, TRPN1 ag, TRPML3 ag)
O=C(OCCN1C(=O)c2cccc3c(N4CCOCC4)ccc(c23)C1=O)c1cccc(Cl)c1	LANA-H2A inh 37 (no result: TAAR1 antagonist, TAAR1 agonist)
CCOc1ccc(C(C(=O)NCC2CCCO2)N(Cc2cccs2)C(=O)c2snc(C(N)=O)c2N)cc1 (stereo not given)	TAAR1 antagonist 54 (no result: TRPN1 ag, TRPML3 ag)
COc1ccc(-c2ccccc2C2Cc3nnccc3CN2)cc1 (stereo not given)	none (no result: LANA-H2A inh, GPR7 antag, TRPN1 ag, TRPML3 ag)
CC(=O)Nc1cc(=O)c2cccnc2[nH]1	none (no result: LANA-H2A inh, GPR7 antag, TRPN1 ag, TRPML3 ag)
O=C(Nc1ccc(Cc2ccncc2)cc1)c1ccc(Cl)c([N+](=O)[O-])c1	TAAR1 antagonist 74.4 (no result: LANA-H2A inh)
COc1cc(C(=O)NNC(=O)NC2CCCCC2)cc(OC)c1OC	LANA-H2A inh 14
COc1ccc(N=C2NC(=O)S/C2=C\c2ccc(N(C)C)cc2)cc1	TAAR1 antagonist 58
COC(=O)[C@]12C[C@H](CC(=O)N3CCCCC3)C(=O)N(CCC3=CCCCC3)C1=C[C@H](COCc1ccccc1)O[C@@H]2C	none (no result: LANA-H2A inh, GPR7 antag, TRPN1 ag, TRPML3 ag)
Cc1[nH]c2ccccc2c1CN1CCN(c2ccccn2)CC1	none
COc1ccc(NC(=O)C2=Cc3cccc(OC)c3OC2)cc1	GPR7 antag 20
COc1ccc(CNS(=O)(=O)c2cc(Cl)ccc2N2CC[C@@H](O)C2)cc1	none (no result: LANA-H2A inh, GPR7 antag, TRPN1 ag, TRPML3 ag)
COc1ccc(CN2CCN(C(=O)c3ccc(S(=O)(=O)N4CCCCCC4)cc3)CC2)cc1F	TAAR1 antagonist 58 (no result: LANA-H2A inh, GPR7 antag, TRPN1 ag, TRPML3 ag)
OC1(c2cccc(C(F)(F)F)c2)CCN(c2ncnc3c2[nH]c2ccccc23)CC1	TAAR1 antagonist 56
Nc1ccc(-c2nc(-c3ccccc3)nc3ccccc23)cc1	none (no result: TRPN1 ag, TRPML3 ag)
COc1ccc(NC(=O)Cn2nnc(-c3ccccc3NS(=O)(=O)c3ccc(OC)cc3)n2)cc1	GPR7 antag 26
CC1=C(C(=O)N2CCOCC2)CC(CC(=O)NCCc2ccccn2)C(=O)N1CCCN1CCCC1=O (stereo not given)	none (no result: LANA-H2A inh, GPR7 antag, TRPN1 ag, TRPML3 ag)
CC1(c2ccccc2)NC(=O)N(CC(=O)Nc2ccc([N+](=O)[O-])cc2)C1=O (stereo not given)	none
CC1(c2ccc([N+](=O)[O-])cc2)NC(=O)N(CC(=O)Nc2ccc(N3CCCCC3)cc2)C1=O (stereo not given)	TAAR1 agonist 43 (no result: GPR7 antag, TRPN1 ag, TRPML3 ag)
Cc1cc(F)ccc1S(=O)(=O)N1CCCOC1CNC(=O)C(=O)NCCc1ccccc1 (stereo not given)	none (no result: TRPN1 ag, TRPML3 ag)
O=C(NCCc1ccc(F)cc1)C(=O)NCC1CCCN1S(=O)(=O)c1cccs1 (stereo not given)	TAAR1 antagonist 60.8 (no result: GPR7 antag, TRPN1 ag, TRPML3 ag)
